In ChEMBL document CHEMBL1641380, “Novel tetrahydropyrido[3,2-c]pyrroles as 5-HT(7) antagonists” (Bioorg Med Chem Lett, 2011):
Calls of active or inactive are those of the source. No cut-off for these calls is given here.

Key:
[1] = target: 5-hydroxytryptamine receptor 7 (Rattus norvegicus, UniProt P32305); assay: Displacement of [3H]5-CT from rat recombinant 5HT7 receptor expressed in HEK293 cells after 60 mins; assay type: cell-based
Summary of the method: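 Membranes from HEK-293 cells stably expressing rat 5-HT7 incubated 60 min at room temperature with 1 nM [3H]5-CT and increasing test compound; rapid filtration, radioactivity counted. IC50 from nonlinear sigmoidal fits, Ki by Cheng-Prusoff. Means of three experiments in triplicate, SEM; final DMSO ≤0.4%.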

[2] = Binding affinity to adrenergic alpha1 receptor
[3] = Drug level in rat brain at 10 mg/kg, ip after 1 hr; assay type: ADME, organism-based; design: dose 10 mg/kg, route intraperitoneal; settings: read-out: Drug uptake
Summary of the method: (§1)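 Rats dosed 10 mg/kg intraperitoneally; brain and plasma compound concentrations measured 1 h after dosing.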

[4] = Drug level in rat plasma at 10 mg/kg, ip after 1 hr; assay type: ADME, organism-based; design: dose 10 mg/kg, route intraperitoneal; settings: read-out: Drug uptake; summary of the method: as §1
Rattus norvegicus = assay: Inhibition of 5-CT-induced hypothermia in rat at 10 mg/kg, ip; assay type: functional, organism-based; design: dose 10 mg/kg
Summary of the method: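 Conscious rats given test compound intraperitoneally at 10 mg/kg; antagonism of hypothermia induced by the 5-HT7 agonist 5-CT assessed.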

[5] = target: 5-hydroxytryptamine receptor 7 (Rattus norvegicus) (UniProt P32305); assay: Antagonist activity at rat recombinant 5HT7 receptor expressed in HEK293 cells assessed as decrease of 5-CT-induced increase of cAMP level after 20 mins by competitive immunoassay
[6] = target: 5-hydroxytryptamine receptor 7 (Homo sapiens, UniProt P34969); assay: Binding affinity to 5HT7 receptor
Sequence of 5-hydroxytryptamine receptor 7 (Homo sapiens, UniProt P34969) (P34969 whole entry): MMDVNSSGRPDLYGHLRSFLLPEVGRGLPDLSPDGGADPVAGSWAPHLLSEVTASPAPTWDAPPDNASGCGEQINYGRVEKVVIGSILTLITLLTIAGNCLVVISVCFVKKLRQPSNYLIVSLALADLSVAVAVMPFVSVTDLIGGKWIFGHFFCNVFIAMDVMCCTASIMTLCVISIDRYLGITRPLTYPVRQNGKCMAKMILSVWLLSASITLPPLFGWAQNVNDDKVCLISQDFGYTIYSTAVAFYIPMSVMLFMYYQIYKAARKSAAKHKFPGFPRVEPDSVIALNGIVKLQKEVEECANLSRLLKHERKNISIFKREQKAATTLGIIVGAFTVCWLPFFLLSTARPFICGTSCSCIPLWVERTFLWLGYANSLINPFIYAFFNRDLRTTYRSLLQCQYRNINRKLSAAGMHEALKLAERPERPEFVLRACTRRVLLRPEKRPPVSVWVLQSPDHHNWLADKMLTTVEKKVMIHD

Sequence of 5-hydroxytryptamine receptor 7 (Rattus norvegicus) (P32305 whole entry): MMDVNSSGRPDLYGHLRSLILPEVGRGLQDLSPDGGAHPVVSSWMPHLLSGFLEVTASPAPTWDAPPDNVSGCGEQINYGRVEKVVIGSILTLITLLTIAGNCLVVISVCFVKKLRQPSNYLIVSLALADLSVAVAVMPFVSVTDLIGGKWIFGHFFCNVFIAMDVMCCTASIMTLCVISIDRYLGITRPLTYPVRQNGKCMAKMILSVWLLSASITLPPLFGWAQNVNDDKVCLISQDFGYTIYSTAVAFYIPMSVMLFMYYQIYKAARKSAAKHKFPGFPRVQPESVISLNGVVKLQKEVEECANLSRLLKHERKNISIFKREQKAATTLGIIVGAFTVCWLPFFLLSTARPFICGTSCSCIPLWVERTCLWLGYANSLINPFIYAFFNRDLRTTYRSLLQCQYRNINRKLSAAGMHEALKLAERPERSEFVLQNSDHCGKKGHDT
Sequence of 5-hydroxytryptamine receptor 7 (Rattus norvegicus, UniProt P32305) (P32305 whole entry): as above

| Ki [1] | SMILES | also measured |
| --- | --- | --- |
| 250 nM | CCN1CCc2c(c(-c3ccc(Cl)cc3)cn2Cc2ccccc2)C1 |  |
| 290 nM | COc1ccc(-c2cn(Cc3ccccc3)c3c2CNCC3)cc1 |  |
| 10000 nM | Oc1ccc(-c2cn(Cc3ccccc3)c3c2CNCC3)cc1 |  |
| 2730 nM | Fc1cccc(-c2cn(Cc3ccccc3)c3c2CNCC3)c1 |  |
| 533 nM | Clc1ccc(-c2cn(Cc3cccc(Cl)c3)c3c2CNCC3)cc1 |  |
| 6600 nM | Clc1cccc(Cn2cc(-c3ccccc3)c3c2CCNC3)c1 |  |
| 10000 nM | Clc1cccc(-c2cn(Cc3ccccc3)c3c2CNCC3)c1 |  |
| 107 nM | Clc1ccc(-c2cn(Cc3ccccc3)c3c2CNCC3)cc1 | pKb [5]: 7.2 |

More lines, now with the values behind:

| SMILES | Ki [1] | also measured |
| --- | --- | --- |
| Clc1ccc(-c2cn(Cc3ccccc3)c3c2CNCC3)c(Cl)c1 | 2070 nM |  |
| Clc1ccccc1Cn1cc(-c2ccccc2)c2c1CCNC2 | 2290 nM |  |
| CC(C)N1CCc2c(c(-c3ccc(Cl)cc3)cn2Cc2ccccc2)C1 | 370 nM |  |
| CC(C)(C)c1ccc(-c2cn(Cc3ccccc3)c3c2CNCC3)cc1 | 10000 nM |  |
| O=[N+]([O-])c1ccc(-c2cn(Cc3ccccc3)c3c2CNCC3)cc1 | 450 nM |  |
| Cc1ccc(-c2cn(Cc3ccccc3)c3c2CNCC3)cc1 | 35 nM | Activity [2]: 5 nM; concentration at 1 h [3]: 27 µM; concentration at 1 h [4]: 3000 nM; Activity (Rattus norvegicus): Active; pKb [5]: 7.6 |
| Clc1ccc(-c2nn(Cc3ccccc3)c3c2CNCC3)cc1 |  | Ki [6]: 14 nM |
| CN1CCc2c(c(-c3ccc(Cl)cc3)cn2Cc2ccccc2)C1 | 36 nM |  |
| Clc1ccc(-c2cn(Cc3ccccc3)c3c2CNCC3)cc1Cl | 4470 nM |  |
| c1ccc(Cn2cc(-c3ccccc3)c3c2CCNC3)cc1 | 220 nM | pKb [5]: 6.7 |
| Fc1ccc(-c2cn(Cc3ccccc3)c3c2CNCC3)cc1 | 45 nM |  |
| Clc1ccc(Cn2cc(-c3ccccc3)c3c2CCNC3)cc1 | 753 nM |  |
| FC(F)(F)c1ccc(-c2cn(Cc3ccccc3)c3c2CNCC3)cc1 | 167 nM |  |
| FC(F)(F)Oc1ccc(-c2cn(Cc3ccccc3)c3c2CNCC3)cc1 | 10000 nM |  |
